# This is a sample that favours compounds with a hit; in the whole collection about 1.3% have one here.
# TPT1 inhibitor = C. albicans TPT1 enzyme inhibition; inhibition, % at 5 µM; AID 1962; hit rate 0.81% among 300,000; recombinant caTPT1, FP RNA substrate dephosphorylation;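 active means inhibition above the mean of all tested compounds plus 3 SD, set per screening campaign, cut at about 24% in these data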;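 further: plate controls were DMSO alone for no effect and ferristatin control at 100 nM for full effect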
# Xi reactivation = X-chromosome reactivation activator; hit rate 0.055% among 360,000; XiGFP mouse fibroblasts, % GFP-positive cells imaging, 3 d; cells co-treated with 5-aza-dC sensitizer; scaled so ellipticine positive control = 100%; activation, % at 7.58 µM; AID 743238;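 active means mean normalized replicate activation at least 10% and every replicate at or above 10%; inconclusive means only one of the two criteria met; inactive means mean below 10% and not all replicates reach 10%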;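 further: 0% = median of on-plate neutral control wells and 100% = ellipticine 6 µM median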
#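 System: SV40-immortalized XiGFP fibroblast cells, line 68-5-11 / Incubation: 3-day compound exposure, then 15 min fixation at room temperature / Compound: single concentration per compound, delivered by pin transfer / Buffer or medium: DMEM plus 5-aza-dC sensitizer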
# HNF4A DNA FP = change in binding of human HNF4 alpha to DNA. P41235. HNF4a-FITC DNA binding, fluorescence polarization, 1 h. activity change, % at 10 µM. hit rate 0.3% among 360,000. AID 1224865; in the data active means activity change above about 30%, passing the limit was not always enough
# aDG glyco up = increases alpha dystroglycan glycosylation | Pro5-aDG cells, alpha-DG glycosylation AlphaScreen (IIH6); 0% Pro5, 100% B10-LARGE cell signal | hit rate 0.22% among 360,000 | AID 624168 | activation, % at 10 µM;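 active means activation of at least 8% versus controls, or a plate z-score of at least 8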;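 further: Pro5 are CHO cells carrying HIG-tagged alpha-DG that lacks glycosylation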
# Rpn11 block = blocks the human proteasome subunit Rpn11; O00487; human 26S proteasome, Ub4-pepOG fluorescence polarization; 20S core pre-blocked with epoxomicin; inhibition, % at 20 µM; hit rate 0.59% among 360,000; AID 588493;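 active means inhibition at 20 µM, scaled to each plate's controls, above about 33%, limit read from the data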
# Target sequence (O00487 whole entry, looked up): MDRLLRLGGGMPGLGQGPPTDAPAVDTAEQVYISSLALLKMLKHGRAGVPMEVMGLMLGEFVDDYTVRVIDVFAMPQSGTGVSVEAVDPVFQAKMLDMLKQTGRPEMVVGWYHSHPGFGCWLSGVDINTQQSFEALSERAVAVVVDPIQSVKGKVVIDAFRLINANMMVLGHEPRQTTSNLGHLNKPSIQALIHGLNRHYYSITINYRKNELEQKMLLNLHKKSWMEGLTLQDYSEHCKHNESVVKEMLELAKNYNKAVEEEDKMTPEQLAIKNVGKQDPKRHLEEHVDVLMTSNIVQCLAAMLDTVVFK
# CSN inh = blocks human CSN-mediated cullin deneddylation. Q92905. hit rate 0.38% among 360,000. AID 651999. Purified CSN, SCF-Nedd8-OG deneddylation, fluorescence polarization. inhibition, % at 12.5 µM;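 active means pattern-corrected inhibition above about 35%, with an unprinted fluorescence ratio check between 0.5 and 1.5, limit read from the data, passing the limit was not always enough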;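 further: 0% = enzyme with substrate and 100% = substrate without enzyme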
#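 Test system: purified human Csn5 enzyme expressed in HEK293T cells. Amount: 0.24 nM enzyme. Reagent: SCFSkp2-Nedd8OG substrate at 10 nM final. Schedule: 90 min incubation of compound, enzyme and substrate at room temperature. Detection: fluorescence polarization. Read-out: % inhibition of substrate cleavage by Csn5.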
# TPT1 inh confirm = confirmation of Candida albicans TPT1 inhibitors | shares compounds with TPT1 inhibitor | recombinant caTPT1, fluorescence polarization, RNase T1 coupled | inhibition, % at 5 µM | hit rate 74% among 2,400 | AID 2149;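 active means inhibition above the primary screen limit, the mean inhibition of all tested compounds plus 3 SD, cut at about 25% in these data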
# RNase T1 inh = counter-screen for TPT1 inhibitors: inhibitors of Aspergillus oryzae RNase T1; shares compounds with TPT1 inhibitor; RNase T1 cleavage, fluorescence polarization, 1536-well; AID 2153; hit rate 83% among 2,400; inhibition, % at 5 µM;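 active means inhibition above the solvent-only control well mean plus 3 SD, limit set per screening run, cut at about 23% in these data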;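 further: plate controls were DMSO wells with enzyme for no effect and wells without RNase T1 for full effect; inhibitors block cleavage so intact labeled substrate keeps polarization high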
# Target sequence (P00651 whole entry, looked up): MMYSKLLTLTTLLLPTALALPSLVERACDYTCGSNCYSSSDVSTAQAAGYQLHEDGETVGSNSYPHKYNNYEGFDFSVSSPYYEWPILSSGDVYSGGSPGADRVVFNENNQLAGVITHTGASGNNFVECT
# Rpn11 confirm = Rpn11 inhibition confirmation, single concentration. hit rate 29% among 1,900. shares compounds with Rpn11 block. AID 602318. inhibition, % at 20 µM. purified human 26S proteasome, Ub4-pepOG fluorescence polarization; proteasome pretreated with epoxomicin
# MMP-2 counter-1 = counter-screen for RPN11 inhibitors: inhibition of human MMP-2. hit rate 4% among 1,900. shares compounds with Rpn11 block. recombinant MMP-2, FRET peptide cleavage fluorescence. inhibition, % at 20 µM;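 further: human MMP-2 activated beforehand with APMA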
# Thrombin inh = blocks bovine thrombin, flagging nonselective RPN11 hits; shares compounds with Rpn11 block; bovine thrombin cleavage of Ub4-pepOG, fluorescence polarization; inhibition, % at 20 µM; hit rate 13% among 1,900; AID 602333;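 active means mean inhibition at least 40% at 20 µM, or signal 3 deviations below plate average, so some actives read negative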;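 further: plate controls were thrombin with DMSO for no effect and buffer wells lacking thrombin for full effect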
# CSN deneddyl val = Csn5 (human) deneddylation inhibition, single-concentration validation; shares compounds with CSN inh; Csn5 deneddylation of SCF-Nedd8OG, fluorescence polarization, 90 min; inhibition, % at 16.6 µM; hit rate 62% among 540; in the data active means inhibition above about 50%;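 further: 0% = DMSO with enzyme and 100% = no enzyme wells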
# MMP-2 counter-2 = counter-screen for CSN deneddylation inhibitors: human MMP-2 inhibition. inhibition, % at 16.6 µM. hit rate 33% among 540. shares compounds with CSN inh. AID 720655. recombinant MMP-2, FRET substrate fluorescence, 60 min;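 active means corrected plate-normalized z-score of 5 or more, or -5 or less, or inhibition of 15% or more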;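 further: plate controls were DMSO wells with enzyme for no effect and buffer wells lacking MMP-2 for full effect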
# Thrombin cntr = counter-screen for CSN deneddylation inhibitors: bovine thrombin inhibition. shares compounds with CSN inh. bovine thrombin cleavage of Ub4-pepOG, fluorescence polarization. inhibition, % at 16.6 µM. hit rate 49% among 540. AID 720656;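 active means inhibition at or above a set limit, with a fluorescence interference ratio between 0.5 and a set maximum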
# * hit, by the source's call; ? = inconclusive; . = not tested or not shown. Unless noted, no stated cut-off is given here; in the data, active means inhibition above about 40%; inactive means the rest.
SMILES,TPT1 inhibitor,Xi reactivation,HNF4A DNA FP,aDG glyco up,Rpn11 block,CSN inh,TPT1 inh confirm,RNase T1 inh,Rpn11 confirm,MMP-2 counter-1,Thrombin inh,others
CC(C)C1Cc2c(sc(NC(=S)NC(=O)c3ccccc3)c2C#N)CO1 (stereo unspecified),1,1,6,0,2,1,.,.,.,.,.,
Cc1ccccc1S(=O)(=O)N1[C@@H]2CNC[C@H]1C2c1ccc(/C=C/c2ccccc2)cc1 (stereo partly specified),.,0,.,.,.,.,.,.,.,.,.,
COc1ccccc1NS(=O)(=O)c1cc([N+](=O)[O-])ccc1N/N=C/c1c[nH]c2ccccc12,129*,.,72*,0,47*,22,106*,107*,19,-37,9,
CCCSc1nnc(NC(=O)c2sc3nc(-c4cccs4)ccc3c2N)s1,66*,.,33,0,76*,9,23,28*,61*,-32,14,
CCc1nnc(NC(=O)c2ccc3ccccc3n2)s1,4,0,1,1,12,4,.,.,.,.,.,
COc1cc(/C=C2\SC(=S)N(NC(=O)c3cccnc3)C2=O)ccc1O,25*,0,52*,0,.,39*,34*,42*,.,.,.,CSN deneddyl val=65*;MMP-2 counter-2=9;Thrombin cntr=35*
CCOC(=O)/C(=C/C1=CC(=C/N(C)C)/C(=O)O1)C(C)=O,124*,0,66*,0,.,93*,140*,138*,.,.,.,CSN deneddyl val=121*;MMP-2 counter-2=-23;Thrombin cntr=82*
CN1/C(=C\C=N\O)C(C)(C)c2ccccc21,2,0,1,0,6,-1,.,.,.,.,.,
CO[C@@H]1CN(C)C(=O)c2cc(NC(C)=O)ccc2OC[C@H](C)N(CC2CC2)C[C@@H]1C,.,0,.,.,.,.,.,.,.,.,.,
C=CCSC1=N/C(=C\C=C\c2ccco2)C(=O)S1,29*,.,1,0,37,57*,28*,38*,.,.,.,CSN deneddyl val=68*;MMP-2 counter-2=30*;Thrombin cntr=8
COc1cc(/C=C2/SC(=S)N(CC3CCCO3)C2=O)ccc1O (stereo unspecified),39*,0,41*,0,.,58*,41*,51*,.,.,.,CSN deneddyl val=65*;MMP-2 counter-2=-4;Thrombin cntr=75*
COc1cccc(NC(=O)C[C@H]2CC[C@H]3[C@H](COc4ccc(NC(=O)C5CCCCC5)cc4C(=O)N3C)O2)c1,.,1,.,.,.,.,.,.,.,.,.,
O=[N+]([O-])c1ccc(N/N=C/c2cccc(O)c2)cc1,45*,0,14,0,46*,12,55*,66*,19,25,11,
COc1cc(/C=C2\SC(=S)N(Nc3ncc(C(F)(F)F)cc3Cl)C2=O)ccc1O,27*,.,82*,0,72*,67*,32*,43*,75*,-20,75*,CSN deneddyl val=78*;MMP-2 counter-2=-14;Thrombin cntr=61*
CCN1C(=O)/C(=C\C=C2/C=CC=CN2CC)SC1=S,27*,1,136*,0,.,53*,36*,55*,.,.,.,CSN deneddyl val=61*;MMP-2 counter-2=23*;Thrombin cntr=63*
Cc1ccc(NC(=O)CN(C)C(=O)c2cc(-c3ccco3)nc3ccccc23)cc1,25*,0,-25,0,16,51*,10,14,.,.,.,MMP-2 counter-2=10;Thrombin cntr=-6
Cc1cc(C(=O)O)ccc1-n1c(C)cc(C=C2C(=O)c3ccccc3C2=O)c1C,59*,0,7,0,44*,-2,51*,63*,15,-4,-2,
CC(C)N1CCc2c(sc(NC(=O)c3cc(-c4cccs4)nc4ccccc34)c2C(N)=O)C1,44*,.,12,0,57*,107*,14,22*,128*,2,56*,
COC(=O)C[C@H]1CC[C@H]2[C@H](COc3ccc(NC(=O)Nc4ccc(C)cc4)cc3C(=O)N2C)O1,.,1,.,.,.,.,.,.,.,.,.,
N#C/C(=C\c1ccc(N2CCOCC2)o1)C(=O)NC1CCCCC1,163*,1,166,0,.,77*,177*,169*,.,.,.,CSN deneddyl val=141*;MMP-2 counter-2=-10;Thrombin cntr=65*
C#CCOCCOCCOCCNc1nc(N2CCN(C(=O)CCCCCCCCCCNC(=O)[C@H](CCCCN)n3cc(CCCC(=O)O)nn3)CC2)nc(N2CCN(C(=O)CCCCCCCCCCNC(=O)[C@@H]([C@H](C)O)n3cc(C)nn3)CC2)n1,-2,.,4,0,-3,-3,.,.,.,.,.,
C[C@@H]1CN([C@H](C)CO)C(=O)c2cc(-c3ccc(F)cc3)cnc2O[C@H]1CN(C)C(=O)NC1CCCC1,.,-1,.,.,.,.,.,.,.,.,.,
CN1[C@@H]2c3ccc(-c4ccccc4)c(=O)n3C[C@H]1[C@H](CO)[C@H]2C(=O)N1CCC(Cc2ccccc2)CC1,.,0,.,.,.,.,.,.,.,.,.,
CN(C)c1ccc(/C=C/C(=O)c2cc(Cl)ccc2O)cc1,40*,0,75*,0,.,71*,50*,60*,.,.,.,CSN deneddyl val=68*;MMP-2 counter-2=-18;Thrombin cntr=42*
CC(C)COC(=O)N(C)C[C@@H]1OCc2ccccc2-c2c(n(C)c3ccccc23)C(=O)N([C@@H](C)CO)C[C@@H]1C,.,-1,.,.,.,.,.,.,.,.,.,
COc1cc(Br)cc(/C=N/NC(=O)Cc2ccccc2)c1O,-1,0,3,1,-2,-1,.,.,.,.,.,
CC(OC(=O)/C(C#N)=C/c1ccc(N(C)C)cc1)C(=O)N(C)c1ccccc1 (stereo unspecified),121*,0,107*,0,.,71*,130*,132*,.,.,.,CSN deneddyl val=62*;MMP-2 counter-2=-20;Thrombin cntr=73*
Cc1ccc(/C=C/c2ccc(N(C)C)cc2)[n+](C)c1,36*,0,89*,0,.,47*,46*,56*,.,.,.,CSN deneddyl val=40*;MMP-2 counter-2=-92*;Thrombin cntr=68*
C#CCN1C(=O)S/C(=C/C=C/c2ccc(N(C)C)cc2)C1=O,87*,0,78*,1,.,59*,77*,81*,.,.,.,CSN deneddyl val=54*;MMP-2 counter-2=-69*;Thrombin cntr=71*
